Columns and labels:
[1] = Toxicity ratio determined by the quotient of IC50 values in the myocytes divided by the average value in the three tumor lines.; assay type: functional
How it was run: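 Ratio is the myocyte cardiotoxicity IC50 (1-h exposure, ATP/protein ratio versus untreated myocytes) divided by the mean IC50 in sensitive L1210 and the two human tumor lines, measured with continuous exposure.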

[2] = tested on: L1210; assay: Inhibitory activity against sensitive L1210 cell lines; assay type: functional, cell-based; conditions: Mus musculus
[3] = tested on: WiDr; assay: Tested against WiDr colon (sensitive) in the sulforhodamine B assay.; assay type: functional, cell-based; conditions: Homo sapiens
How it was run: (§1)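 Sulforhodamine B assay. Cells plated at 50 000/well; drug added on day 2 at 10^1–10^-5 μg/mL in half-log steps from DMSO stock diluted in PBS, final DMSO ≤0.1%. After 8-day exposure at 37 °C, cells fixed with TCA at 4 °C for 1 h and stained 30 min with 0.4% SRB. Dye solubilized in 10 mM Tris and OD read at 564 nm. Six wells per concentration; IC50 averaged.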

[4] = tested on: MCF7; assay: Tested against […] breast carcinoma (doxorubicin resistant) cell line in the sulforhodamine B assay.; assay type: functional, cell-based; conditions: Homo sapiens; how it was run: as §1
[5] = tested on: L1210; assay: Inhibitory activity against resistant murine leukemia L1210 cell lines.; assay type: functional, cell-based; conditions: Mus musculus
[6] = tested on: WiDr; assay: Tested against WiDr colon carcinoma (resistant) in the sulforhodamine B assay.; assay type: functional, cell-based; conditions: Homo sapiens; how it was run: as §1
[7] = tested on: Tumor cell line; assay: An average for IC50 values in the two solid tumor cell lines.; assay type: functional, cell-based
[8] = tested on: OVCAR-3; assay: Inhibitory activity against OVCAR-3 cell line; assay type: functional, cell-based; conditions: Homo sapiens
[9] = tested on: MCF7; assay: Tested against […] breast carcinoma (sensitive) cell line in the sulforhodamine B assay.; assay type: functional, cell-based; conditions: Homo sapiens; how it was run: as §1
[10] = tested on: UACC-375; assay: Inhibitory activity against […] cell line; assay type: functional, cell-based; conditions: Homo sapiens
[11] = species on record: Rattus norvegicus; assay: Cardiotoxicity by a neonatal rat heart myocyte assay; assay type: toxicity
How it was run: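 Neonatal rat heart myocytes exposed to drug for 1 h. Read-out is the ATP/protein ratio relative to untreated control myocytes. IC50 is the 1-h concentration that reduces this ratio to 50% of control.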

[12] = tested on: A549; assay: Tested against A549 lung carcinoma in the sulforhodamine B assay.; assay type: functional, cell-based; conditions: Homo sapiens; how it was run: as §1
[13] = An average for IC50 values in the two solid tumor cell lines and sensitive L1210 leukemia cell line.; assay type: functional, cell-based
[14] = tested on: MCF7; assay: Tested against […] breast carcinoma (mitoxantrone resistant)cell line in the sulforhodamine B assay.; assay type: functional, cell-based; conditions: Homo sapiens; how it was run: as §1
[15] = tested on: WiDr; assay: Compound was tested against WiDr colon (sensitive) cell line in the sulforhodamine B assay.; assay type: functional, cell-based; conditions: Homo sapiens; how it was run: as §1
[16] = tested on: WiDr; assay: Compound was tested against WiDr colon carcinoma (resistant)cell line in the sulforhodamine B assay.; assay type: functional, cell-based; conditions: Homo sapiens; how it was run: as §1
[17] = tested on: A549; assay: Compound was tested against A549 lung carcinoma cell line in the sulforhodamine B assay.; assay type: functional, cell-based; conditions: Homo sapiens; how it was run: as §1
[18] = tested on: WiDr; assay: Compound tested against WiDr colon carcinoma (resistant) in the sulforhodamine B assay.; assay type: functional, cell-based; conditions: Homo sapiens; how it was run: as §1
[19] = tested on: L1210; assay: Compound was tested against L1210 leukemia at % increase in life span (ILS) in mice at 8 mg/kg dosage.; assay type: functional; conditions: Mus musculus
How it was run: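 Male DBA/2J mice, 10 per group, inoculated ip on day 0 with 10^6 freshly harvested leukemia cells. Compound given ip in equal doses on days 1, 5 and 9; controls received saline ip on the same days. Highest dose set 10% below the acute LD10. %ILS = 100 × (treated − control)/control, using median life span per group; value reported at highest nontoxic dose.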

Structure (SMILES) | Toxicity ratio [1] | IC50 [2] [nM] | IC50 [3] [nM] | IC50 [4] [nM] | IC50 [5] [nM] | IC50 [6] [nM] | IC50 [7] [nM] | IC50 [8] [nM] | IC50 [9] [nM] | IC50 [10] [nM] | IC50 [11] [nM] | IC50 [12] [nM] | IC50 [13] [nM] | IC50 [14] [nM] | Activity [11] | IC50 [15] [nM] | IC50 [16] [nM] | IC50 [17] [nM] | IC50 [18] [nM] | ILS at 8 mg/kg [19] [%]
CSc1ccc2c3c(c4ccccc4cc13)C(=O)N(CCN(C)C)C2=O | 310 | 0.37 | 12 | 12 | 0.52 | 64 | 14 | 8.7 | 10 | 20 | 3000 | 4.2 | 9.7 | 44 |  |  |  |  |  | 
CN(C)CCN1C(=O)c2ccc(N(C)C)c3cc4ccccc4c(c23)C1=O | 223 | 23 | 90 | 130 | 96 | 130 | 302 | 503 | 68 | 101 |  | 23 | 209 | 79 | 46600 |  |  |  |  | 
CN(C)CCNc1ccc2c3c(c4cccc(Cl)c4cc13)C(=O)N(CCN(C)C)C2=O | 47 | 2.9 |  |  | 6.8 |  | 103 | 176 |  | 29 | 3230 |  | 69 |  |  |  |  |  |  | 
CC(=O)Nc1ccc2c3c(c4ccccc4cc13)C(=O)N(CCN(C)C)C2=O | 2.8 | 486 |  |  | 729 |  | 6680 | 6080 |  | 7290 | 12900 |  | 4620 |  |  |  |  |  |  | 
CNCCN1C(=O)c2ccc(OC)c3cc4ccccc4c(c23)C1=O | 8.9 | 41 |  |  | 27 |  | 1350 | 540 |  | 2160 | 8100 |  | 913 |  |  |  |  |  |  | 
CN(C)CCN1C(=O)c2ccc(NCCO)c3cc4ccccc4c(c23)C1=O | 50 | 6 |  |  | 48 |  | 34 | 19 |  | 48 | 1210 |  | 24 |  |  |  |  |  |  | 
CN(C)CCN1C(=O)c2ccc(N)c3cc4ccccc4c(c23)C1=O | 20 |  |  |  |  |  | 109 |  |  |  | 1490 |  | 74 |  |  |  |  |  |  | 
Cc1c2ccccc2c2c3c(cccc13)C(=O)N(CCN(C)C)C2=O | 49 | 34 |  |  | 70 |  | 35 | 28 |  | 42 | 1680 |  | 35 |  |  |  |  |  |  | 
CN(C)CCN1C(=O)c2ccc(O)c3cc4ccccc4c(c23)C1=O | >18 | 217 |  |  | 145 |  | 1930 | 723 |  | 3130 | > 24100 |  | 1360 |  |  |  |  |  |  | 
CN(C)CCNc1c2ccccc2c2c3c(cccc13)C(=O)N(CCN(C)C)C2=O | 205 | 524 |  |  | 524 |  | 1860 | 2880 |  | 839 | 291000 |  | 1420 |  |  |  |  |  |  | 
CN(C)CCN1C(=O)c2ccc(Cl)c3cc4ccccc4c(c23)C1=O | 53 | 77 |  | 120 | 64 |  | 78 | 116 | 25 | 39 | 4110 |  | 77 | 50 |  | 70 | 350 | 19 |  | 
CCCOc1ccc2c3c(c4ccccc4cc13)C(=O)N(CCN(C)C)C2=O | 27 | 17 | 110 | 170 | 49 | 270 | 425 | 364 | 80 | 485 | 7760 | 19 | 289 | 110 |  |  |  |  |  | 
CN(C)CCN1C(=O)c2cccc3c(N)c4ccccc4c(c23)C1=O | 181 | 5.4 | 18 | 71 | 6.8 |  | 14 | 12 | 20 | 15 | 1950 | 7 | 10.8 | 80 |  |  |  |  | 100 | 
CC(=O)Nc1c2ccccc2c2c3c(cccc13)C(=O)N(CCN(C)C)C2=O | >36 | 487 |  |  | 487 |  | 730 | 730 |  | 730 | > 23600 |  | 649 |  |  |  |  |  |  | 
CNCCN1C(=O)c2ccc(Cl)c3cc4ccccc4c(c23)C1=O | 4 | 53 |  |  | 53 |  | 2800 | 267 |  | 5330 | 7600 |  | 1880 |  |  |  |  |  |  | 
CCSc1ccc2c3c(c4ccccc4cc13)C(=O)N(CCN(C)C)C2=O | 189 | 6 |  | 75 | 4.8 | 110 | 58 | 19 | 20 | 97 | 7740 | 4.5 | 41 | 33 |  |  |  |  |  | 
CCOc1c2ccccc2c2c3c(cccc13)C(=O)N(CCN(C)C)C2=O | 34 | 63 | 170 | 200 | 50 | 33 | 200 | 175 | 23 | 225 | 5300 | 56 | 154 | 110 |  |  |  |  |  | 
COc1ccc2c3c(c4ccccc4cc13)C(=O)N(CCN(C)C)C2=O | 205 | 2.6 | 17 | 270 | 3.9 | 33 | 4.6 | 1.3 | 14 | 7.8 | 799 | 2.2 | 3.9 | 19 |  |  |  |  |  | 86
CCc1ccc2c3c(c4ccccc4cc13)C(=O)N(CCN(C)C)C2=O | 19 | 183 |  |  | 235 |  | 522 | 522 |  | 522 | 7830 |  | 409 |  |  |  |  |  |  | 
CSc1c2ccccc2c2c3c(cccc13)C(=O)N(CCN(C)C)C2=O | >18 | 6250 |  |  | 1220 |  | 1060 | 750 |  | 1380 | > 50000 |  | 2790 |  |  |  |  |  |  | 
CN(C)CCN1C(=O)c2ccc(Cl)c3cc4c(Cl)cccc4c(c23)C1=O | >37 | 472 |  |  | 590 |  | 709 | 945 |  | 472 | > 23600 |  | 630 |  |  |  |  |  |  | 
COc1c2ccccc2c2c3c(cccc13)C(=O)N(CCN(C)C)C2=O | 194 | 117 | 180 | 180 | 109 | 260 | 143 | 130 | 150 | 156 | 26000 | 91 | 134 | 270 |  |  |  |  |  | 
CN(C)CCN1C(=O)c2cccc3c(Cl)c4ccccc4c(c23)C1=O | 31 | 154 |  |  | 206 |  | 450 | 386 |  | 514 | 10800 |  | 351 |  |  |  |  |  |  | 
CN(C)CCN1C(=O)c2cccc3c(O)c4ccccc4c(c23)C1=O | >9 | 472 |  |  | 212 |  | 3660 | 1180 |  | 6130 | > 24100 |  | 2590 |  |  |  |  |  |  | 
CN(C)CCN1C(=O)c2ccc(S(C)(=O)=O)c3cc4ccccc4c(c23)C1=O | 32 | 35 |  |  | 35 |  | 93 | 93 |  | 93 | 2320 |  | 73 |  |  |  |  |  |  | 

— ChEMBL document CHEMBL1129062, “6- and 7-substituted 2-[2'-(dimethylamino)ethyl]-1,2-dihydro-3H-dibenz[de,h] isoquinoline-1,3-diones: synthesis, nucleophilic displacements, antitumor activity, and quantitative structure-activity relationships” (J Med Chem, 1996)
